Experimental findings from ChEMBL document CHEMBL1146590, “Cytotoxic sesquiterpene lactones from the root of Saussurea lappa” (2003) are described below.

Values after ≈ are worked out from the molar mass of the structure shown. Active and inactive are the calls of the source. No cut-off for these calls is given here. Bounds are passed on as bounds.

For assay [1], the system named is OVCAR-3. Put plainly: Cytotoxicity against human OVCAR-3 cells after 48 hrs by MTT assay. It counts as functional. The settings on record: for CC50: OVCAR-3, 48 h, read-out: CD50 (the source's name). The method in brief:
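OVCAR-3 cells were exposed to a range of concentrations for 48 h, and viability was read by MTT colorimetric assay. CD50 was determined by the MTT method. Data are reported as mean ± SD (n = 4).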
In general terms: Tetrazolium assays rely on reduction of a dye to a coloured formazan, in cell work by metabolically active cells.

The subject of assay [2] is HeLa. Kind of assay: Cytotoxicity against human HeLa cells after 48 hrs by MTT assay. It counts as functional. The settings on record: read-out: CD50 (the source's name).
Assay [3] has as its system HepG2. Kind of assay: Cytotoxicity against human HepG2 cells after 48 hrs by MTT assay. It counts as functional. The conditions noted are these: for CC50: HepG2, 48 h, read-out: CD50 (the source's name).
The test system of assay [4] is Escherichia coli. Put plainly: Antibacterial activity against Escherichia coli. The assay is classed as functional.
Assay [5] has as its system Enterococcus faecalis. Put plainly: Antibacterial activity against Enterococcus faecalis. The assay is classed as functional.
Assay [6] relates to Staphylococcus aureus. Put plainly: Antibacterial activity against Staphylococcus aureus. It counts as functional.
Assay [7] deals with Enterococcus. Put plainly: Antibacterial activity against vancomycin-resistant Enterococcus CKU-17. It counts as functional.
Assay [8] relates to Staphylococcus aureus. Kind of assay: Antibacterial activity against methicillin-resistant Staphylococcus aureus. It counts as functional.
The test system of assay [9] is OVCAR-3 (Homo sapiens). Put plainly: Cytotoxicity against human OVCAR-3 cells after 48 hrs by MTT assay.
Assay [10] relates to OVCAR-3. Put plainly: Cytotoxicity against human OVCAR-3 cells assessed as half cell death at 2 times CD50 after 6 hrs by MTT assay. It counts as functional, cell-based. The method in brief:
(§1)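 OVCAR-3 cells were seeded at 5 × 10^3 per well and grown 24 h. […] Compound was washed out, fresh medium was added, and cells were incubated a further 48 h at 37 °C. Viable cells were read by MTT at OD 570 nm as % of control, mean ± SD (n = 4).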

Assay [11] relates to OVCAR-3. Put plainly: Cytotoxicity against human OVCAR-3 cells assessed as half cell death at 4 times CD50 up to 2 hrs by MTT assay. It counts as functional, cell-based. The method in brief:
as §1

For assay [12], the system named is OVCAR-3. Kind of assay: Cytotoxicity against human OVCAR-3 cells assessed as half cell death at CD50 after 24 hrs by MTT assay. The assay is classed as functional, cell-based. The method in brief:
as §1

Take `C=C(CO)[C@@H]1CC[C@@]2(C)CCC[C@@](C)(O)[C@@H]2C1` [ILICIC ALCOHOL]: the CC50 in assay [1], in assay [2] and in assay [3] was greater than 100 µg/mL throughout.
What is called MIC is the least concentration at which growth counts as inhibited. Consider `C=C1CC[C@H]2C(=C)CC[C@H]3C(=C)C(=O)O[C@@H]3[C@@H]12` [DEHYDROCOSTUSLACTONE], for which the MIC in [4] was greater than 800 µg/mL; in assay [5] it was greater than 800 µg/mL; in [6] it was 400 µg/mL (≈ 1740 µM); in assay [7], greater than 800 µg/mL; in assay [8] it was 800 µg/mL (≈ 3470 µM). Moreover, the Activity entry in assay [1], in assay [3] and in assay [9] was “Dose-dependent effect” each time. Besides, the values for the CC50 in assay [1], in [2] and in assay [3] were 2.5 µg/mL (≈ 10.9 µM), 3.5 µg/mL (≈ 15.2 µM) and 3.5 µg/mL (≈ 15.2 µM), respectively.
Take `C=C1[C@@H]2[C@H]3OC(=O)C(=C)[C@@H]3CCC(=C)[C@@H]2C[C@@H]1O` [ZALUZANIN C]: the figures for the CC50 in assay [1], in [2] and in [3] were 15 µg/mL (≈ 60.9 µM), 22 µg/mL (≈ 89.3 µM) and 34 µg/mL (≈ 138 µM), respectively.
Taken in the same sequence, the figures for `C=C1CC[C@H]2C(=C)CC[C@@H]3[C@H](OC(=O)[C@@]3(O)CC(C)=O)[C@@H]12` [LAPPALONE] were greater than 100 µg/mL, greater than 100 µg/mL and greater than 100 µg/mL.
On to `C=C1CC[C@@H](O)[C@]2(C)CC[C@@H]3[C@H](OC(=O)[C@H]3C)[C@@H]12`, for which the CC50 is 95 µg/mL (≈ 379 µM) in assay [1], greater than 100 µg/mL in assay [2] and greater than 100 µg/mL in assay [3].
Take `CN[C@H](CC(C)C)C(=O)N[C@H]1C(=O)N[C@@H](CC(N)=O)C(=O)N[C@H]2C(=O)N[C@H]3C(=O)N[C@H](C(=O)N[C@H](C(=O)O)c4cc(O)cc(O)c4-c4cc3ccc4O)[C@H](O)c3ccc(c(Cl)c3)Oc3cc2cc(c3O[C@@H]2O[C@H](CO)[C@@H](O)[C@H](O)[C@H]2O[C@H]2C[C@](C)(N)[C@H](O)[C@H](C)O2)Oc2ccc(cc2Cl)[C@H]1O` [VANCOMYCIN]: the minimal inhibitory concentration (MIC) was 3.13 µg/mL (≈ 2.16 µM) in assay [5], 1.56 µg/mL (≈ 1.08 µM) in assay [6], greater than 100 µg/mL in assay [7] and 1.56 µg/mL (≈ 1.08 µM) in assay [8].
Consider `C=C1C(=O)O[C@@H]2[C@H]3C(C)=CC[C@@H](O)[C@]3(C)CC[C@@H]12` [SANTAMARIN], for which the MIC in assay [4] is greater than 800 µg/mL; in assay [5], greater than 800 µg/mL; in [6] it was 800 µg/mL (≈ 3220 µM); in assay [7], greater than 800 µg/mL; in assay [8] it was 800 µg/mL (≈ 3220 µM). The CC50 in assay [1] worked out at 10 µg/mL (≈ 40.3 µM); in [2], 10 µg/mL (≈ 40.3 µM); in assay [3], 7.5 µg/mL (≈ 30.2 µM).
Regarding `C[C@@H]1C(=O)O[C@H]2[C@H]1CC[C@@]1(C)[C@H](O)CC[C@@](C)(O)[C@H]21` [COLARTIN], the MIC in [4], in assay [5], in assay [6] and in assay [7] was greater than 800 µg/mL in each case. The CC50 is 100 µg/mL (≈ 373 µM) in [1], 100 µg/mL (≈ 373 µM) in [2] and greater than 100 µg/mL in assay [3].
As to `C=C1CC[C@@H](O)[C@]2(C)CC[C@H]3C(=C)C(=O)O[C@@H]3[C@@H]12` [REYNOSIN], the MIC in assay [4] was greater than 800 µg/mL; in [5], greater than 800 µg/mL; in assay [6] it was 800 µg/mL (≈ 3220 µM); in [7] it was greater than 800 µg/mL; in assay [8], greater than 800 µg/mL. Further, the CC50 was 7.5 µg/mL (≈ 30.2 µM) in [1], 7.5 µg/mL (≈ 30.2 µM) in assay [2] and 11 µg/mL (≈ 44.3 µM) in assay [3].
As to `C=C1[C@@H]2[C@H]3OC(=O)[C@@H](C)[C@@H]3CCC(=C)[C@@H]2C[C@H]1O`, the CC50 in assay [1] is 65 µg/mL (≈ 262 µM); in assay [2], 65 µg/mL (≈ 262 µM); in assay [3], 75 µg/mL (≈ 302 µM).
For GENTAMICIN, the MIC in [4] was 3.13 µg/mL; in assay [6] it was 0.78 µg/mL; in [8], greater than 100 µg/mL.
Turning to `C=C1CC[C@@H](O)[C@]2(C)CC[C@@H](C(=C)C(=O)OCC)[C@H](O)[C@@H]12`, the CC50 in assay [1] was 75 µg/mL (≈ 255 µM); in [2], 75 µg/mL (≈ 255 µM); in assay [3], 50 µg/mL (≈ 170 µM).
Turning to `C=C1C(=O)O[C@@H]2/C=C(\C)CC/C=C(\C)CC[C@@H]12` [COSTUNOLIDE], the MIC in assay [4] was greater than 800 µg/mL; in [5], 400 µg/mL (≈ 1720 µM); in assay [6], 100 µg/mL (≈ 430 µM); in assay [7], 400 µg/mL (≈ 1720 µM); in assay [8], 200 µg/mL (≈ 861 µM). Also, the Activity result in [1], in [3] and in assay [9] was “Dose-dependent effect” each time. For the same compound, the figures for the CC50 in [1], in assay [2] and in assay [3] were 2 µg/mL (≈ 8.61 µM), 2 µg/mL (≈ 8.61 µM) and 1.6 µg/mL (≈ 6.89 µM), respectively.
Turning to `C=C1[C@@H]2[C@H]3OC(=O)C(=C)[C@@H]3CCC(=C)[C@@H]2C[C@H]1O` [ISOZALUZANIN C], the CC50 in assay [1] is 7.5 µg/mL (≈ 30.4 µM); in [2], 13.5 µg/mL (≈ 54.8 µM); in [3], 15 µg/mL (≈ 60.9 µM).
As for `C=C1CC[C@H]2C(=C)CC[C@@H]3[C@H](OC(=O)[C@@]3(O)C[C@]3(C)CCC(=O)[C@]4(C)CC[C@H]5C(=C)C(=O)O[C@@H]5[C@@H]34)[C@@H]12` [LAPPADILACTONE], the Activity result in [1], in assay [3] and in assay [9] was “Dose-dependent effect” in each case. Besides, the CC50 in assay [1] is 2.5 µg/mL (≈ 5.05 µM); in assay [2] it was 1.8 µg/mL (≈ 3.64 µM); in assay [3] it was 2.4 µg/mL (≈ 4.85 µM). In addition, the result in assay [10], in [11] and in [12] was Active.
Take `C=C1C(=O)O[C@@H]2[C@@H]3[C@](C)(CCC[C@@]3(C)O)CC[C@@H]12` [ARBUSCULIN A]: the results for the CC50 in assay [1], in assay [2] and in assay [3] were 7.5 µg/mL (≈ 30 µM), 7.5 µg/mL (≈ 30 µM) and 10 µg/mL (≈ 39.9 µM), respectively.
Turning to `O=C(N[C@H](CO)[C@H](O)c1ccc([N+](=O)[O-])cc1)C(Cl)Cl` [CHLORAMPHENICOL], the MIC in assay [5] and in [7] was 6.25 µg/mL (≈ 19.3 µM) throughout.
